Data set [1] concerns HCT-116. The data set is described as follows: Antiproliferative activity against human HCT116 cells assessed as reduction in cell viability after 48 hrs by MTT assay. The class given is functional, cell-based. To be noted: HCT-116, 48 h. Background: Tetrazolium assays rely on reduction of a dye to a coloured formazan, in cell work by metabolically active cells.
Data set [2] deals with Huh-7. The experiment in a line: Antiproliferative activity against human HuH7 cells assessed as reduction in cell viability after 48 hrs by MTT assay. The class given is functional, cell-based. To be noted: Huh-7, 48 h.
In data set [3] the test system is A549. The data set is described as follows: Antiproliferative activity against human A549 cells assessed as reduction in cell viability after 48 hrs by MTT assay. It counts as functional, cell-based. To be noted: A549, 48 h.
The subject of data set [4] is HL-60. The data set is described as follows: Antiproliferative activity against human HL60 cells assessed as reduction in cell viability after 48 hrs by MTT assay. It counts as functional, cell-based. To be noted: HL-60, 48 h.
In data set [5] the target is Phosphatidylinositol 4,5-bisphosphate 3-kinase catalytic subunit beta isoform (Homo sapiens, UniProt P42338). The experiment in a line: Inhibition of PI3Kbeta (unknown origin) using diC8-PI(4,5)P2 as substrate incubated for 3 hrs in presence of ATP by fluorescence polarization assay. In a few lines: (§1)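 Fluorescence polarization competition assay, 10 μL reactions at pH 7: 2.5 mM MgCl₂, 5 mM HEPES, ATP, 10 mM DTT, 50 ng PI3K isoform, diC8-PI(4,5)P2 substrate. After 3 h at room temperature, reactions were chelator-quenched. Phosphoinositide binding protein and fluorophore-labelled tracer were added, then 1 h dark equilibration and polarization read.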
On the technique in general: Polarisation of emitted light reports the rotation of a fluorescent probe.

Data set [6] is described as follows: Cytotoxicity against human 293T cells. As to conditions: HEK-293T cells. It counts as cell-based.
Data set [7] deals with Serine/threonine-protein kinase mTOR (Homo sapiens, UniProt P42345). The data set is described as follows: Inhibition of mTOR (unknown origin).
Data set [8] addresses T1, Phosphatidylinositol 4,5-bisphosphate 3-kinase catalytic subunit delta isoform (Homo sapiens, UniProt O00329).
T1 sequence (O00329 whole entry): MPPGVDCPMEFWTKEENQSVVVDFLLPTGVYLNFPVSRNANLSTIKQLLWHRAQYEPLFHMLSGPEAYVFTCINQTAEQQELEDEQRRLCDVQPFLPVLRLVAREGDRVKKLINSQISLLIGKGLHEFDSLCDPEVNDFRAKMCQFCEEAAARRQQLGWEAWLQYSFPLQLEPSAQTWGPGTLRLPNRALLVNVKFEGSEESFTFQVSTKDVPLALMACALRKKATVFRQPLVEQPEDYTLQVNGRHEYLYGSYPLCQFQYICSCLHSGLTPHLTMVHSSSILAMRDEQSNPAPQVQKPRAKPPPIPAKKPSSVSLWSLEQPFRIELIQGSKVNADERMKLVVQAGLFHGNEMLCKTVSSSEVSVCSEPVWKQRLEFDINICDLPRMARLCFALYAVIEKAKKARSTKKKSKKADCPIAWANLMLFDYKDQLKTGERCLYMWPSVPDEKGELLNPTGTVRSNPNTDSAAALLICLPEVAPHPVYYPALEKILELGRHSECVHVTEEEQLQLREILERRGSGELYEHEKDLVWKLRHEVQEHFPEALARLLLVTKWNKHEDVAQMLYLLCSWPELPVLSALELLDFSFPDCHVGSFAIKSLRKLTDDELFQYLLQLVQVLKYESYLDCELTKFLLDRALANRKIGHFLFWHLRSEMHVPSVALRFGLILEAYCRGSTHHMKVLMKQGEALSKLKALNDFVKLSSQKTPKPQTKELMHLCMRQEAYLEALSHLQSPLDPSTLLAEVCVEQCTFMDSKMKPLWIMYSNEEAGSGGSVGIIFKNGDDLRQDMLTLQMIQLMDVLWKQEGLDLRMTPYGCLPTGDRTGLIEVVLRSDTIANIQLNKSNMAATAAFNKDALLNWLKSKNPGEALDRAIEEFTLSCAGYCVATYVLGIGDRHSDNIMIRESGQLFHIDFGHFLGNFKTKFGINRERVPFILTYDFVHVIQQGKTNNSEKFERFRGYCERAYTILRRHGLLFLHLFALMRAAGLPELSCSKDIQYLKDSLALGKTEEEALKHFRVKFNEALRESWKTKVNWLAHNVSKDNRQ
The data set is described as follows: Inhibition of PI3Kdelta (unknown origin) using diC8-PI(4,5)P2 as substrate incubated for 3 hrs in presence of ATP by fluorescence polarization assay. In a few lines:
as §1

For data set [9], the target named is Phosphatidylinositol 4,5-bisphosphate 3-kinase catalytic subunit alpha isoform (Homo sapiens, UniProt P42336). The experiment in a line: Inhibition of PI3Kalpha (unknown origin) using diC8-PI(4,5)P2 as substrate incubated for 3 hrs in presence of ATP by fluorescence polarization assay. The procedure, abridged:
as §1

Data set [10] has as its target Phosphatidylinositol 4,5-bisphosphate 3-kinase catalytic subunit gamma isoform (Homo sapiens, UniProt P48736). The experiment in a line: Inhibition of PI3Kgamma (unknown origin) using diC8-PI(4,5)P2 as substrate incubated for 3 hrs in presence of ATP by fluorescence polarization assay. The procedure, abridged: as §1

For orientation: IC50 means the concentration that gives 50% inhibition. One may read the CC50 as the concentration giving 50% cytotoxicity. Read a low CC50 as harm at low concentration.

Sequence of Phosphatidylinositol 4,5-bisphosphate 3-kinase catalytic subunit gamma isoform (P48736 whole entry, canonical isoform): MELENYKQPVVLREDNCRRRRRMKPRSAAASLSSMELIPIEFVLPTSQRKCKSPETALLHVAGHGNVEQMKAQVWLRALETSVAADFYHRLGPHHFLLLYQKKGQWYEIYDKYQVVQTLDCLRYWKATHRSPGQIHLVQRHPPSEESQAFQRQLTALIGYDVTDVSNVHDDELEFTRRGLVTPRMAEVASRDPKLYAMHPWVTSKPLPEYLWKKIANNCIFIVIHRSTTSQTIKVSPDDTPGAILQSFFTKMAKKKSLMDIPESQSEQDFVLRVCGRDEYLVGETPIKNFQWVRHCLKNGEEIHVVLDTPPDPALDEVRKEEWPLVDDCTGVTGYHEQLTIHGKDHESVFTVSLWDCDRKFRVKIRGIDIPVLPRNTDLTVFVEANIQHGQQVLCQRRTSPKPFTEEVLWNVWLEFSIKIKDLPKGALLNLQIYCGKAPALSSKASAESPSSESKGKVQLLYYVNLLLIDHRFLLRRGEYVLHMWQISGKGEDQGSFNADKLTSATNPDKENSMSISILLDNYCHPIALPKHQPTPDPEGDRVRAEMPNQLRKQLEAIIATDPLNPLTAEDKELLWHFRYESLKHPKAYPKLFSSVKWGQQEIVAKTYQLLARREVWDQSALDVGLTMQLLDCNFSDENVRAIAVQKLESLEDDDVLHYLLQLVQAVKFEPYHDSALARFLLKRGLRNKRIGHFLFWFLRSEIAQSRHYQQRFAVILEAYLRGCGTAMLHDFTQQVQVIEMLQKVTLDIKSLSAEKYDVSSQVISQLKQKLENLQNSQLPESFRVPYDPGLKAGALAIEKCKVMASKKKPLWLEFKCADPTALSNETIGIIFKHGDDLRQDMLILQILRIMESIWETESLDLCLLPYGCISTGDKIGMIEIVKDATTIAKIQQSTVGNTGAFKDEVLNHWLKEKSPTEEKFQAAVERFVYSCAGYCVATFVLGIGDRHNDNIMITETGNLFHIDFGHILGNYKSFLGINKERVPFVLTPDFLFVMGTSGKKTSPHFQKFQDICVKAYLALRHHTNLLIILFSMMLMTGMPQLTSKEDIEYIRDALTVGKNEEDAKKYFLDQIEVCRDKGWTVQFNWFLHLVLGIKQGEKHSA
Sequence of Phosphatidylinositol 4,5-bisphosphate 3-kinase catalytic subunit beta isoform (P42338 whole entry, canonical isoform): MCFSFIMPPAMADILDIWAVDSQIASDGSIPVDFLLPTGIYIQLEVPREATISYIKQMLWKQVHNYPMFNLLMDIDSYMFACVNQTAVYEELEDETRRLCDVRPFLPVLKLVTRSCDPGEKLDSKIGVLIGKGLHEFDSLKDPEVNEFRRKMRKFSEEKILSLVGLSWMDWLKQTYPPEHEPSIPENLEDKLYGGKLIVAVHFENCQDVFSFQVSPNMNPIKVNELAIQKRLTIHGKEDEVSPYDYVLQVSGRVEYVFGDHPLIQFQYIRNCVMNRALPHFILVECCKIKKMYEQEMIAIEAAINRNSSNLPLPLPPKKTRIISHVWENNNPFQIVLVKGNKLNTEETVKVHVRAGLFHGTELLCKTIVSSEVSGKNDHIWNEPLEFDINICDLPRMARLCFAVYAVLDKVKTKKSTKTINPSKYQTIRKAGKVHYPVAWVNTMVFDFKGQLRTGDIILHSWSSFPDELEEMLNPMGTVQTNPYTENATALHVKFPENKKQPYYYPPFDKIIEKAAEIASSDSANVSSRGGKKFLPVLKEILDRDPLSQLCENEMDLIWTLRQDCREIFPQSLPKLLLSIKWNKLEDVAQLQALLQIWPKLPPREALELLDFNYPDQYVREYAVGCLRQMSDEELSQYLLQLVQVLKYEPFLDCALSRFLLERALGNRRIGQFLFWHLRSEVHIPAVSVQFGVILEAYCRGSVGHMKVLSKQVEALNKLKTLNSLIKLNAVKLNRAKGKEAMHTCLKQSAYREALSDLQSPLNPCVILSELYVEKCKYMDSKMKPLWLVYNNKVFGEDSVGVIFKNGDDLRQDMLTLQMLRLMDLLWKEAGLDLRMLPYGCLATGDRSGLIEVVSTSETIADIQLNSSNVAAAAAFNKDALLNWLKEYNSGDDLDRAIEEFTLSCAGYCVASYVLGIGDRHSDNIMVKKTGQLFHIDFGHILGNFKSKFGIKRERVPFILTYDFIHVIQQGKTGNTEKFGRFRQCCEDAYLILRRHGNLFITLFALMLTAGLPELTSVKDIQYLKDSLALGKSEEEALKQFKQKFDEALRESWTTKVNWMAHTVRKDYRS
Sequence of Phosphatidylinositol 4,5-bisphosphate 3-kinase catalytic subunit alpha isoform (P42336 whole entry, canonical isoform): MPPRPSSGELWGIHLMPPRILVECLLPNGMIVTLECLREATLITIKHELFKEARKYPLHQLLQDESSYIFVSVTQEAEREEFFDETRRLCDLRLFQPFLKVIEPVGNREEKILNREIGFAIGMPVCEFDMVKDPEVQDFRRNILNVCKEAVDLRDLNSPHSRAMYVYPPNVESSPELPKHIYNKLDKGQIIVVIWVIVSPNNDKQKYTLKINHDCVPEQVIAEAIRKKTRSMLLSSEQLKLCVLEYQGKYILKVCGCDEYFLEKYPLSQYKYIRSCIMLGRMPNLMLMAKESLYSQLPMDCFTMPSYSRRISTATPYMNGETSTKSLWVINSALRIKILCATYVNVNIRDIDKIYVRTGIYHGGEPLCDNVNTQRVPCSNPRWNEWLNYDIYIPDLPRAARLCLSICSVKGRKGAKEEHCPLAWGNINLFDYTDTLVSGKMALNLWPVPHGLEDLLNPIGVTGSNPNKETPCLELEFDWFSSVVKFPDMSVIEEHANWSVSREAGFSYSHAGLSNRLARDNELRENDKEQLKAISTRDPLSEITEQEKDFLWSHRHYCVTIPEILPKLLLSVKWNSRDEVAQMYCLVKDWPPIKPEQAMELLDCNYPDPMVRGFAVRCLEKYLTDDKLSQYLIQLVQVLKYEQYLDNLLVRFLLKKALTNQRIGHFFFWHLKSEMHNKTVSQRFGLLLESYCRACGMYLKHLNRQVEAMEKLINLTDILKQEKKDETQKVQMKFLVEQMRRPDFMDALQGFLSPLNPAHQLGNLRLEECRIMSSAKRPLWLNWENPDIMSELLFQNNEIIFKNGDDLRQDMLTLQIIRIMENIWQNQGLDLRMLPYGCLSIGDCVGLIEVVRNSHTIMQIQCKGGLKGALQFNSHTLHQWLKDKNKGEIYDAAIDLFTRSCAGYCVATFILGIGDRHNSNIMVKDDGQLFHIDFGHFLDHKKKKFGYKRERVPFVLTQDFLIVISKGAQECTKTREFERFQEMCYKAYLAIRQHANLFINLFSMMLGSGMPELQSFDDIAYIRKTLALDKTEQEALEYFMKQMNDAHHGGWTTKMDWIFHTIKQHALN

Take `CCS(=O)(=O)N1CCN(Cn2cc3c(=O)oc4ccccc4c3n2)CC1`: the half-maximal inhibitory concentration (IC50) in data set [1], in data set [2], in data set [3] and in data set [4] was more than 100 µM in each case.
With `CCCCS(=O)(=O)N1CCN(Cn2cc3c(=O)oc4ccccc4c3n2)CC1`, the IC50 is 87.9 µM in [1], more than 100 µM in data set [2], more than 100 µM in data set [3] and more than 100 µM in data set [4].
Turning to `CC(C)c1cc(C(C)C)c(S(=O)(=O)N2CCN(Cn3cc4c(=O)oc5ccccc5c4n3)CC2)c(C(C)C)c1`, the IC50 in data set [5] was 0.21 µM; in [1] it was 0.08 µM; in [7], more than 10 µM; in data set [8], 0.42 µM; in [9], 0.042 µM; in data set [10] it was 0.11 µM. Besides, the IC50 in data set [2] is 0.14 µM; in data set [3], 0.09 µM; in data set [4], 0.09 µM. This compound came in with a CC50 in [6] of 332 µM.
`CCCS(=O)(=O)N1CCN(Cn2cc3c(=O)oc4ccccc4c3n2)CC1`: the IC50 turned out to be 57.6 µM in [1], 87.6 µM in data set [2], 79.7 µM in [3] and 89.4 µM in data set [4].
Regarding `O=c1oc2ccccc2c2nn(CN3CCN(S(=O)(=O)CCCl)CC3)cc12`, the IC50 in data set [1] is 45.8 µM; in data set [2], 62.9 µM; in data set [3], 68.7 µM; in data set [4] it was 78.6 µM.
Turning to `O=c1oc2ccccc2c2nn(CN3CCN(S(=O)(=O)c4ccc(Cl)cc4)CC3)cc12`, the IC50 was 2.19 µM in data set [5]; 0.81 µM in data set [1]; more than 10 µM in data set [7]; 4.72 µM in data set [8]; 1.55 µM in [9]; 2.65 µM in data set [10]. The IC50 in data set [2] was determined as 1.61 µM; in data set [3], 1.21 µM; in data set [4], 0.64 µM. Besides, the CC50 in data set [6] is 278 µM.
Turning to `O=c1oc2ccccc2c2nn(CN3CCN(S(=O)(=O)c4ccccc4[N+](=O)[O-])CC3)cc12`, the IC50 in data set [5] is 9.14 µM; in data set [1], 4.87 µM; in data set [7], 8.37 µM; in [8], 6.15 µM; in [9], more than 10 µM; in data set [10], 8.42 µM. For the same compound, the values for the IC50 in data set [2], in data set [3] and in [4] were 7.92 µM, 7.66 µM and 8.23 µM, respectively. In addition, the CC50 in [6] amounted to 372 µM.
As to `Cn1c(=O)n(-c2ccc(C(C)(C)C#N)cc2)c2c3cc(-c4cnc5ccccc5c4)ccc3ncc21` [DACTOLISIB], the half-inhibitory concentration (IC50) turned out to be 0.24 µM in data set [1], 0.53 µM in data set [2], 0.38 µM in data set [3] and 0.91 µM in [4].
For `O=c1oc2ccccc2c2nn(CN3CCN(S(=O)(=O)c4cccc([N+](=O)[O-])c4)CC3)cc12`, the IC50 in data set [5] was more than 10 µM; in [1] it was 1.29 µM; in data set [7] it was more than 10 µM; in data set [8] it was more than 10 µM; in data set [9] it was 6.18 µM; in data set [10] it was 9.34 µM. Moreover, the IC50 in data set [2] came out at 3.65 µM; in data set [3], 3.67 µM; in [4], 2.01 µM. In data set [6], this compound had a CC50 of 412 µM.
With `O=c1oc2ccccc2c2nn(CN3CCN(S(=O)(=O)c4ccc(Br)cc4)CC3)cc12`, the IC50 in [5] is 9.71 µM; in [1], 1.89 µM; in data set [7], more than 10 µM; in data set [8] it was 9.31 µM; in [9], 8.3 µM; in data set [10] it was more than 10 µM. The concentration for half-maximal inhibition (IC50) in [2] was 5.08 µM; in data set [3] it was 3.09 µM; in data set [4] it was 4.78 µM. Besides, in [6], the CC50 is 387 µM.
For the compound `CC(C)(C)c1ccc(S(=O)(=O)N2CCN(Cn3cc4c(=O)oc5ccccc5c4n3)CC2)cc1`, the IC50 in data set [5] is 2.65 µM; in data set [1], 0.47 µM; in [7], more than 10 µM; in data set [8], 0.75 µM; in data set [9], 0.95 µM; in [10], 1.32 µM. The IC50 amounted to 0.9 µM in data set [2], 0.74 µM in data set [3] and 0.84 µM in data set [4]. Further, the CC50 in data set [6] amounted to 231 µM.
As for `O=c1oc2ccccc2c2nn(CN3CCN(S(=O)(=O)c4ccc([N+](=O)[O-])cc4)CC3)cc12`, the IC50 is 4.14 µM in [5]; 0.92 µM in data set [1]; more than 10 µM in data set [7]; 5.45 µM in data set [8]; 2.63 µM in [9]; 4.01 µM in data set [10]. Also, the IC50 in [2] worked out at 2.82 µM; in [3], 2.1 µM; in data set [4], 2.67 µM. In data set [6], this compound displayed a CC50 of 347 µM.
Take `Cc1ccc(C)c(S(=O)(=O)N2CCN(Cn3cc4c(=O)oc5ccccc5c4n3)CC2)c1`: the IC50 in data set [5] is 0.85 µM; in [1], 0.13 µM; in [7], more than 10 µM; in data set [8] it was 1.42 µM; in [9] it was 0.3 µM; in data set [10], 0.81 µM. The IC50 in data set [2] stood at 0.66 µM; in data set [3] it was 0.48 µM; in data set [4], 0.22 µM. In addition, in data set [6], it took 397 µM to reach half-maximal cytotoxicity (CC50).
With `COc1ccc(S(=O)(=O)N2CCN(Cn3cc4c(=O)oc5ccccc5c4n3)CC2)cc1`, the IC50 in data set [1] was found to be 12.1 µM; in data set [2] it was 34 µM; in data set [3], 27.4 µM; in data set [4], 24.5 µM.
Take `O=c1oc2ccccc2c2nn(CN3CCN(S(=O)(=O)c4ccccc4)CC3)cc12`: the IC50 in data set [1] was 7.53 µM; in data set [2], 11.3 µM; in [3] it was 13.9 µM; in data set [4], 22.1 µM.
For the compound `CS(=O)(=O)N1CCN(Cn2cc3c(=O)oc4ccccc4c3n2)CC1`, the IC50 in data set [1] is more than 100 µM; in [2] it was 97.1 µM; in data set [3] it was more than 100 µM; in data set [4], more than 100 µM.
For `O=c1oc2ccccc2c2nn(CN3CCN(S(=O)(=O)c4ccc(F)cc4)CC3)cc12`, the IC50 was more than 10 µM in data set [5]; 2.45 µM in [1]; 9.12 µM in data set [7]; 9.76 µM in data set [8]; 8.91 µM in data set [9]; 7.51 µM in [10]. For the same compound, the IC50 in data set [2] came out at 6.44 µM; in [3] it was 5.11 µM; in data set [4] it was 6.33 µM. The same compound registered a 50% cytotoxic concentration (CC50) in data set [6] of 298 µM.
In the case of `O=c1oc2ccccc2c2nn(CN3CCN(S(=O)(=O)CCCCl)CC3)cc12`, the IC50 was 38 µM in data set [1], 48.5 µM in [2], 52.1 µM in [3] and 55.1 µM in [4].
For the compound `O=c1oc2ccccc2c2nn(CN3CCN(S(=O)(=O)C4CC4)CC3)cc12`, the IC50 in data set [1] was 69.3 µM; in [2] it was 79 µM; in data set [3] it was 82 µM; in data set [4], 71.4 µM.
Regarding `Cc1ccc(S(=O)(=O)N2CCN(Cn3cc4c(=O)oc5ccccc5c4n3)CC2)cc1`, the IC50 was found to be 11.1 µM in data set [1], 28.5 µM in [2], 21.5 µM in [3] and 16.9 µM in data set [4].
Regarding `O=c1oc2ccccc2c2nn(CN3CCN(S(=O)(=O)C(F)(F)F)CC3)cc12`, the IC50 in data set [1], in data set [2], in data set [3] and in [4] was more than 100 µM throughout.

The values are drawn from ChEMBL document CHEMBL4359902, “Development of novel chromeno[4,3-c]pyrazol-4(2H)-one derivates bearing sulfonylpiperazine as antitumor inhibitors targeting PI3Kα” (Eur J Med Chem, 2019).
